Results published in ChEMBL document CHEMBL4011645, “New Inhibitor Targeting Signal Transducer and Activator of Transcription 5 (STAT5) Signaling in Myeloid Leukemias” (J Med Chem, 2017).
The source made the active and inactive calls. No cut-off for these calls is given here.

How the values were obtained:
[1] = tested on: KU812 cell line; experiment: Antiproliferative activity against human KU812 cells at 10 uM after 72 hrs by trypan blue assay; assay type: functional, cell-based
Outline: (§1)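 Screen at a single 10 μM, DMSO as vehicle control, growth followed at 24, 48 and 72 h. Readouts: MTT (0.2×10^5 cells/well in X-Vivo, 4 h MTT, SDS/HCl lysis, OD 570 nm) and trypan blue exclusion counts of living cells. n = 3 in triplicates, mean ± SEM.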

[2] = tested on: K562; experiment: Antiproliferative activity against human K562 cells at 10 uM after 72 hrs by trypan blue assay; assay type: functional, cell-based; outline: as §1
[3] = tested on: KU812 cell line; experiment: Induction of apoptosis in human KU812 cells at 10 uM after 48 hrs by FITC-Annexin V and 7-amino-actinomycin D staining-based flow cytometry method; assay type: functional, cell-based
Outline: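 After 48 h culture with 10 μM or DMSO, 10^6 cells stained with FITC-Annexin V and 7-AAD for 15 min at 4 °C. Percentage of apoptotic cells measured by flow cytometry; n = 3 in triplicates, mean ± SEM.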

[4] = tested on: KU812 cell line; experiment: Antiproliferative activity against human KU812 cells after 48 hrs by MTT assay; assay type: functional, cell-based; conditions: KU812, 48 h
Outline: (§2)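 K562 or KU812 cells (RPMI/10% FBS, 37 °C, 5% CO2) exposed to 100 nM–50 μM for 48 h. 0.2×10^5 cells per well in phenol-red-free X-Vivo, MTT 4 h, lysis overnight in 10% SDS/0.003% HCl, absorbance at 570 nm. EC50 fitted; n = 3 in triplicates, mean ± SEM.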

[5] = tested on: K562; experiment: Antiproliferative activity against human K562 cells after 48 hrs by MTT assay; assay type: functional, cell-based; conditions: K562, 48 h; outline: as §2
[6] = tested on: KU812 cell line; experiment: Antiproliferative activity against human KU812 cells at 10 uM up to 72 hrs by MTT assay; assay type: functional, cell-based; outline: as §1
[7] = tested on: K562; experiment: Antiproliferative activity against human K562 cells at 10 uM after 72 hrs by MTT assay; assay type: functional, cell-based; outline: as §1
[8] = tested on: KU812 cell line; experiment: Antiproliferative activity against human KU812 cells at 10 uM after 48 hrs by trypan blue assay; assay type: functional, cell-based; outline: as §1
[9] = tested on: KU812 cell line; experiment: Antiproliferative activity against human KU812 cells at 10 uM after 24 hrs by MTT assay; assay type: functional, cell-based; outline: as §1
[10] = tested on: K562; experiment: Antiproliferative activity against human K562 cells at 10 uM after 48 hrs by MTT assay; assay type: functional, cell-based; outline: as §1
[11] = tested on: KU812 cell line; experiment: Antiproliferative activity against human KU812 cells at 10 uM after 24 hrs by trypan blue assay; assay type: functional, cell-based; outline: as §1
[12] = tested on: KU812 cell line; experiment: Antiproliferative activity against human KU812 cells at 10 uM after 48 hrs by MTT assay; assay type: functional, cell-based; outline: as §1
[13] = tested on: K562; experiment: Antiproliferative activity against human K562 cells at 10 uM after 48 hrs by trypan blue assay; assay type: functional, cell-based; outline: as §1
[14] = target: T1, Signal transducer and activator of transcription 5A (Homo sapiens) (UniProt P42229); experiment: Inhibition of STAT5 phosphorylation in human KU812 cells at 10 uM after 72 hrs by Western blot method; assay type: cell-based
T1 sequence (whole entry): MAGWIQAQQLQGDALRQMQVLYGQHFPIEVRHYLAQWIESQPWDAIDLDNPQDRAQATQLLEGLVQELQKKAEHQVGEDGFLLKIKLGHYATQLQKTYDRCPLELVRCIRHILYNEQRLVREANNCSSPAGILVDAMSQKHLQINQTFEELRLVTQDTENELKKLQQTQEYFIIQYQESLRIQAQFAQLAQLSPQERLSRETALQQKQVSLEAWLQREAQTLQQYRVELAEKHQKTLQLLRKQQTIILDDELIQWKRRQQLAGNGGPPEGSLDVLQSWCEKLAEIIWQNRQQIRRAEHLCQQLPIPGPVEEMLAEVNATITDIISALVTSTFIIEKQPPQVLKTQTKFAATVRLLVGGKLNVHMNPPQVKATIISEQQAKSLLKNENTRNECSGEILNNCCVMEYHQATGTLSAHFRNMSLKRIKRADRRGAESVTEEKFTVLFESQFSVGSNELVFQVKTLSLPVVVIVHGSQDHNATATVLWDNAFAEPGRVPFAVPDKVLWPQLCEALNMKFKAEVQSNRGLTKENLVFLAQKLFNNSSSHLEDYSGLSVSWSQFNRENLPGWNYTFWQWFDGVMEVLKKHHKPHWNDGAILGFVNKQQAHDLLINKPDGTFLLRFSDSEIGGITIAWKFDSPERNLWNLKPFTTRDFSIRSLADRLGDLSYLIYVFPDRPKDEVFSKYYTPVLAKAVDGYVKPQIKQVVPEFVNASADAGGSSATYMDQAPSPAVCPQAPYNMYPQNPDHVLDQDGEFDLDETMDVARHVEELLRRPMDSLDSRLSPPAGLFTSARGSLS
Outline: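 Western blot of KU812 cells 72 h after exposure to 10 µM. Lysates in 2x Laemmli buffer were run on SDS-PAGE and transferred to nitrocellulose. Blots were probed with P-Y694/699-STAT5 and STAT5 antibodies and detected by ECL.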

[15] = tested on: K562; experiment: Antiproliferative activity against human K562 cells at 10 uM after 24 hrs by trypan blue assay; assay type: functional, cell-based; outline: as §1
[16] = tested on: K562; experiment: Antiproliferative activity against human K562 cells at 10 uM after 24 hrs by MTT assay; assay type: functional, cell-based; outline: as §1

With `CC1(C)CCN(CCOc2ccc3[nH]ccc3c2)c2ccc(-c3ccncc3)cc21` the Activity [1] was “Active”, the Activity [2] was “Active” and the Activity [3] was “Active”. It also gave an EC50 [4] of 9.38 µM and an EC50 [5] of 22.7 µM.
`CC1(C)CCN(CCOc2ccc3[nH]ccc3c2)c2ccc(-c3ccc(Cl)nc3)cc21` was tested, and the Activity [1] was “Active”, the Activity [3] was “Active” and the EC50 [4] was 5.41 µM. For the same compound, the EC50 [5] was 13 µM.
`CC1(C)CCN(CCOc2ccc3[nH]ccc3c2)c2ccc(-c3cccc([N+](=O)[O-])c3)cc21` was tested, and the Activity [1] was “inactive”, the Activity [2] was “inactive” and the Activity [6] was “inactive”. For the same compound, the Activity [7] was “inactive”.
In the case of `CC1(C)CCN(CCOc2ccc3[nH]ccc3c2)c2ccc(C(=O)C3CCCCC3)cc21`, the Activity [8] is reported as “inactive”, the Activity [2] is reported as “inactive” and the Activity [9] is reported as “Active”. For the same compound, the Activity [10] was “Active”, the Activity [11] was “Active” and the Activity [7] was “inactive”. The Activity [12] was “inactive” and the Activity [13] was “Active”.
With `CC1(C)CCN(CCOc2ccc3c(ccn3CC(=O)O)c2)c2ccc(C(=O)C3CCCCC3)cc21` the EC50 [4] was 197 µM and the inhibition [14] was “Active”.
With `CC1(C)CCN(CCOc2ccc3c(ccn3CC(=O)O)c2)c2ccccc21` the Activity [8] was “inactive”, the Activity [10] was “inactive” and the Activity [12] was “inactive”. For the same compound, the Activity [13] was “inactive”.
`Cn1ccc2cc(OCCN3CCC(C)(C)c4ccccc43)ccc21` was tested, and the Activity [1] was “inactive”, the Activity [2] was “inactive” and the Activity [6] was “inactive”. For the same compound, the Activity [7] was “inactive”.
`CC1(C)CCN(CCOc2ccc3[nH]ccc3c2)c2ccc(-c3ccccn3)cc21` was tested, and the Activity [1] was “inactive”, the Activity [2] was “inactive” and the Activity [6] was “inactive”. The Activity [7] was “inactive”.
For `CC1(C)CCN(CCOc2ccc3[nH]ccc3c2)c2ccc(Br)cc21`, the EC50 [4] was 7.59 µM and the EC50 [5] was 15.6 µM.
`CC1(C)CCN(CCOc2ccc3[nH]ccc3c2)c2ccccc21` was tested, and the Activity [9] was “Active”, the Activity [15] was “Active” and the Activity [11] was “Active”. For the same compound, the EC50 [4] was 14.6 µM, the Activity [16] was “Active” and the EC50 [5] was 78.1 µM.
In the case of `CCOC(=O)Cn1ccc2cc(OCCN3CCC(C)(C)c4ccccc43)ccc21`, the Activity [1] is reported as “inactive”, the Activity [2] is reported as “inactive” and the Activity [6] is reported as “inactive”. The Activity [7] was “inactive”.
